According to ChEMBL document CHEMBL1137778, “One scaffold, three binding modes: novel and selective pteridine reductase 1 inhibitors derived from fragment hits discovered by virtual screening” (J Med Chem, 2009):
Active and inactive are the calls of the source. The rule behind the calls is not given here.

Key:
[1] = target: T1, Dihydrofolate reductase (Homo sapiens) (UniProt P00374); test: Inhibition of human DHFR-mediated reduction of cytochrome c at upto 30 uM
T1 sequence (whole entry): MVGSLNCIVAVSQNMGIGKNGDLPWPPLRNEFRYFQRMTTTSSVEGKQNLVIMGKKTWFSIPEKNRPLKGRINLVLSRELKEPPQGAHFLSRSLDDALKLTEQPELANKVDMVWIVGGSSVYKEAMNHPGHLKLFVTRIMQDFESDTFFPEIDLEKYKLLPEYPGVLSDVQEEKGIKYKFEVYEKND
How it was run: (§1)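 DHFR (T. brucei or human) activity followed by cytochrome c reduction coupled to enzymatic tetrahydrofolate production: 20 mM sodium citrate, 1 mM EDTA, H2F (4.4 μM), cytc (81 μM), NADPH (100 μM), pH 7.4. Absorbance at 550 nm read within the linear phase. Compounds tested up to 30 μM if PTR1 Kiapp below 1 μM, otherwise up to 500 μM.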

[2] = target: Bifunctional dihydrofolate reductase-thymidylate synthase (Trypanosoma brucei brucei) (UniProt Q27783); test: Inhibition of Trypanosoma brucei DHFR-mediated reduction of cytochrome c at upto 30 uM; how it was run: as §1
[3] = target: T2, Pteridine reductase, putative (Trypanosoma brucei, UniProt Q581W1); test: Apparent inhibition of Trypanosoma brucei pteridine reductase 1-mediated reduction of cytochrome c; conditions: read-out: Ki(app)
T2 sequence (Q581W1 whole entry): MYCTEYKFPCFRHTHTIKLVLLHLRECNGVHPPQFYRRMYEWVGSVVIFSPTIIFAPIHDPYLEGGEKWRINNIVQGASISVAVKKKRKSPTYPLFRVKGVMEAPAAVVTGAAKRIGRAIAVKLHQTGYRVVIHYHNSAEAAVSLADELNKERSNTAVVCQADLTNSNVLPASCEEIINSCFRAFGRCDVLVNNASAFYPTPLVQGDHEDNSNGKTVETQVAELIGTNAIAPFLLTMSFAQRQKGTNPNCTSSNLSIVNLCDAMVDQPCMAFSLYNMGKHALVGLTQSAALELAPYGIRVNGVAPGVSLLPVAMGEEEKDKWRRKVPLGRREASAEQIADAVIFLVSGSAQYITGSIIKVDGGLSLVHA
How it was run: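 TbPTR1 activity read through cytochrome c reduction coupled to enzymatic H4B formation. Absorbance at 550 nm read within the linear phase. Kiapp derived by fitting a modified Morrison equation.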

[4] = target: T3, Pteridine reductase, putative (Trypanosoma brucei) (UniProt Q581W1); test: Inhibition of Trypanosoma brucei pteridine reductase 1 at 100 uM
T3 sequence (whole entry): T2 sequence (Q581W1 whole entry)
How it was run: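 TbPTR1 activity followed by cytochrome c reduction coupled to enzymatic tetrahydrobiopterin production: 20 mM sodium citrate, 1 mM EDTA, H2B (0.35 μM), cytc (81 μM), NADPH (100 μM), pH 6.0. Absorbance at 550 nm read within the linear phase. Fragment hits tested once at 100 μM as percent inhibition.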

[5] = target: Bifunctional dihydrofolate reductase-thymidylate synthase (Trypanosoma brucei brucei) (UniProt Q27783); test: Inhibition of Trypanosoma brucei DHFR-mediated reduction of cytochrome c at upto 500 uM; how it was run: as §1
[6] = target: T1, Dihydrofolate reductase (Homo sapiens); test: Inhibition of human DHFR-mediated reduction of cytochrome c at upto 500 uM; how it was run: as §1
[7] = Distribution coefficient, log D of the compound; assay type: physicochemical; conditions: octanol/water
Trypanosoma brucei = test: Antitrypanosomal activity against Trypanosoma brucei by cell culture assay; assay type: functional, organism-based

Sequence of Bifunctional dihydrofolate reductase-thymidylate synthase (Trypanosoma brucei brucei) (Q27783 whole entry, looked up): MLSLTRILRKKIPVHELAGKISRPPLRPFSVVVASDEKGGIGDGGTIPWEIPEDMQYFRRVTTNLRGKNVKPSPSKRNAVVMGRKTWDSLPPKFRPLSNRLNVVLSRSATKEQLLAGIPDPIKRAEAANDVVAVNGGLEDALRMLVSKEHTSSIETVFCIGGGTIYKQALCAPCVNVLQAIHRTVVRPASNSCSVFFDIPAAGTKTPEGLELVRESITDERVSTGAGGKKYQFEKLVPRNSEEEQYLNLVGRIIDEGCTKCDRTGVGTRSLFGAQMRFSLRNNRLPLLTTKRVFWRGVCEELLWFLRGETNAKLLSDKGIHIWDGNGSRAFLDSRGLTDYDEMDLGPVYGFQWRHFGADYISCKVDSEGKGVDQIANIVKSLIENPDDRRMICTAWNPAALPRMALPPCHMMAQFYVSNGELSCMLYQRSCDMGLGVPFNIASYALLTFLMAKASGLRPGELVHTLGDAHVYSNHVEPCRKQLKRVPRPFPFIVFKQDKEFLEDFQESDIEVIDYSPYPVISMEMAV

inhibition [4] [%]	SMILES	other results
–	Nc1nc2cccc(Cl)c2n1Cc1ccc(Cl)c(Cl)c1	inhibition [1]: inactive; inhibition [2]: inactive; Ki [3]: 0.51 µM
-0.8	Nc1nc(-c2ccc(Br)cc2)n[nH]1	–
38.5	Nc1nnc(SCC(=O)NCc2ccc3c(c2)OCO3)[nH]1	–
21	O=C(Cc1ccccc1Cl)Nc1c[nH]c(=O)[nH]c1=O	–
18.8	Nc1nnc(-c2ccc(Cl)cc2Cl)[nH]1	–
–	CCCOc1cccc2nc(N)n(Cc3ccc(Cl)c(Cl)c3)c12	inhibition [1]: inactive; inhibition [2]: inactive; Ki [3]: 0.047 µM
23.1	N#Cc1ccc(CSc2nnc(N)s2)cc1	–
19.8	COc1ccccc1-c1nnc(N)[nH]1	–
5	CC(C)CC(=O)Nc1c[nH]c(=O)[nH]c1=O	–
–	CCn1c(N)nc2ccccc21	inhibition [5]: inactive; inhibition [6]: inactive; Ki [3]: > 200 µM
17.6	Cc1ccc(CSc2n[nH]c(N)n2)c(C)c1	–
17.4	CC(Nc1c[nH]c(=O)[nH]c1=O)c1ccccc1 (centres undefined)	–
10.7	Nc1nc(CNC(=O)c2ccccc2)n[nH]1	–
4.5	O=c1[nH]cc(/N=C/c2ccc(Br)cc2)c(=O)[nH]1	–
32.3	Nc1nc(-c2ccc3c(c2)CCC3)cs1	–
–	Nc1nc2ccccc2[nH]1	inhibition [5]: inactive; inhibition [6]: inactive; Ki [3]: 288 µM
36.3	O=c1[nH]c(=O)c2c(-c3ccccc3)csc2[nH]1	–
4.5	O=C(Nc1ncnc2nc[nH]c12)c1ccccc1	–
7.9	O=C(Nc1c[nH]c(=O)[nH]c1=O)c1ccccc1F	–
31.3	Nc1nc(-c2ccncc2)cs1	–
43.2	Nc1nc(-c2ccc(O)cc2)cs1	–
19.3	Nc1nc(NCc2ccc(F)cc2)n[nH]1	–

inhibition [4] [%]	SMILES	other results
-3.5	CCc1n[nH]c(N)n1	–
5.9	OCCNc1ncnc2[nH]cnc12	–
5.7	O=c1[nH]cc(COCc2ccccc2)c(=O)[nH]1	–
–	Nc1nc2ccccc2n1CCc1ccccc1	inhibition [5]: inactive; inhibition [6]: inactive
18.1	CNc1nc(N)c(C(=O)c2ccccc2)s1	–
25.1	c1nc(NCC2CCCO2)c2nc[nH]c2n1 (centres undefined)	–
3.3	Nc1nc(SCC(=O)NCc2ccco2)n[nH]1	–
44.2	Cc1ccc(CNc2n[nH]c(N)n2)cc1	–
–	Cc1cccc(-c2ccc3nc(N)[nH]c3c2)c1	inhibition [5]: inactive; inhibition [6]: inactive; Ki [3]: 9.8 µM
-4	Cc1cc(C)n(-c2cc(=O)[nH]c(=O)[nH]2)n1	–
22.8	Oc1ncc(/N=C/c2ccccc2)c(O)n1	–
3.9	CC(C)c1n[nH]c(N)n1	–
-0.3	Cc1[nH]c(=O)[nH]c(=O)c1Cc1ccccc1	–
66.4	c1ccc(CCNc2ncnc3[nH]cnc23)cc1	–
45.1	Nc1nc(C2CCCCC2)n[nH]1	–
23	CNc1nc(N)c(C(=O)C(C)(C)C)s1	–
9.3	Nc1nc(-c2ccccc2Cl)n[nH]1	–
–	Nc1nc2ccccc2n1Cc1ccc(Cl)c(Cl)c1	inhibition [1]: inactive; inhibition [2]: inactive; Ki [3]: 0.4 µM
0.9	CC(C)CSc1n[nH]c(N)n1	–
–	COC(=O)c1ccc2nc(N)sc2c1	inhibition [5]: inactive; inhibition [6]: inactive; Ki [3]: 21.1 µM
20.2	Cc1ccc(-c2n[nH]c(N)n2)cc1	–
–	Nc1nc2cccc(-c3ccccc3)c2n1Cc1ccc(Cl)c(Cl)c1	logD [7]: 3.7; inhibition [1]: inactive; inhibition [2]: inactive; EC50 (Trypanosoma brucei): 10 µM; Ki [3]: 0.007 µM

SMILES	inhibition [4] [%]	other results
Nc1nc(Cc2nnc(N)[nH]2)n[nH]1	11.4	–
Nc1nc2ccc(C(=O)N3CCCCC3)cc2s1	49.9	inhibition [5]: inactive; inhibition [6]: inactive; Ki [3]: 141 µM
O=c1cc(Nc2ccc(Cl)cc2)[nH]c(=O)[nH]1	11.8	–
Nc1nc2ccc(Cl)cc2[nH]1	72.3	inhibition [5]: inactive; Activity [6]: inactive; Ki [3]: 10.6 µM
Nc1nc(CCc2n[nH]c(N)n2)n[nH]1	6.9	–
